The results in this text go back to ChEMBL document CHEMBL3612023, “Synthesis and in vitro characterization of novel fluorinated derivatives of the TSPO 18 kDa ligand SSR180575” (Eur J Med Chem, 2015).

Data set [1] in a line: Biotransformation in human liver microsomes at 5 uM measured at 20 mins by HPLC/ESI-MS/MS analysis. The format is ADME. The settings on record: read-out: Drug metabolism. In a few lines:
(§1)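 Hepatic microsomes (male CD1 mouse, male Sprague-Dawley rat, or pooled human) at 1 mg/mL protein with 1 mg/mL BSA; substrate 5 µM. Reference sample held 0 min without cofactor; test sample run 20 min with 1 mM NADPH. Reaction quenched with 1 volume ACN, proteins spun out, supernatant analysed by HPLC/ESI-MS/MS in positive SIR. % biotransformation = (1 − area B/area A) × 100.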

Data set [2] can be described thus: n-octanol/buffer partition coefficient, log D of the compound at pH 7.4 by HPLC method. The data set is classed as physicochemical.
Data set [3] can be described thus: Biotransformation in Sprague-Dawley rat liver microsomes at 5 uM measured at 20 mins by HPLC/ESI-MS/MS analysis. The data set is classed as ADME. The settings on record: read-out: Drug metabolism. The essentials: as §1
Background: Liver microsomes are a subcellular fraction often used to study metabolism.

The nature of data set [4]: Biotransformation in CD1 mouse liver microsomes at 5 uM measured at 20 mins by HPLC/ESI-MS/MS analysis. The format is ADME. The settings on record: read-out: Drug metabolism. In a few lines:
as §1

As to `COc1ccc(-n2nc(CC(=O)N(C)C)c3c4ccc(Cl)cc4n(C)c3c2=O)cc1`, the results for the metabolised at 20 min, 5 µM in data set [1], in data set [3] and in data set [4] were 22%, 4% and 22%, respectively. Besides, the logD – broadly, lipophilicity at a set pH, counting ionised and neutral species – in data set [2] amounted to 3.01.

As for `CN(C)C(=O)Cc1nn(-c2ccc(OCCF)cc2)c(=O)c2c1c1ccc(Cl)cc1n2C`, the metabolised at 20 min, 5 µM in data set [1] was 0%; in data set [3], 2%; in data set [4], 0%. Further, the logD in data set [2] turned out to be 3.12.

`CN(C)C(=O)Cc1nn(-c2ccc(OCCCF)cc2)c(=O)c2c1c1ccc(Cl)cc1n2C`: the metabolised at 20 min, 5 µM in data set [1] was determined as 4%; in data set [3], 3%; in data set [4], 4%. The logD in data set [2] is 3.48.

Regarding `CN(C)C(=O)Cc1nn(-c2ccc(OCCCCF)cc2)c(=O)c2c1c1ccc(Cl)cc1n2C`, the metabolised at 20 min, 5 µM in data set [1] was 16%; in data set [3], 13%; in data set [4], 1%. In addition, the logD in data set [2] turned out to be 3.75.

Take `CN(C)C(=O)Cc1nn(-c2ccc(OC/C=C/CF)cc2)c(=O)c2c1c1ccc(Cl)cc1n2C`: the figures for the metabolised at 20 min, 5 µM in data set [1], in data set [3] and in data set [4] were 76%, 41% and 53%, respectively. This compound also returned a logD in data set [2] of 3.62.

Take `CN(C)C(=O)Cc1nn(-c2ccc(OCC#CCF)cc2)c(=O)c2c1c1ccc(Cl)cc1n2C`: the metabolised at 20 min, 5 µM in data set [1] turned out to be 47%; in data set [3], 25%; in data set [4], 42%. In data set [2], this compound had a logD of 3.54.

As for `CN(C)C(=O)Cc1nn(-c2ccc(OCCOCCF)cc2)c(=O)c2c1c1ccc(Cl)cc1n2C`, the metabolised at 20 min, 5 µM in data set [1] worked out at 17%; in data set [3], 11%; in data set [4], 17%. In data set [2], this compound came in with a logD of 3.11.

For `CN(C)C(=O)Cc1nn(-c2ccc(OCCOCCOCCF)cc2)c(=O)c2c1c1ccc(Cl)cc1n2C`, the metabolised at 20 min, 5 µM in data set [1] was 81%; in data set [3], 52%; in data set [4], 69%. In addition, the logD in data set [2] stood at 3.08.

Consider `CN(C)C(=O)Cc1nn(-c2ccccc2)c(=O)c2c1c1ccc(Cl)cc1n2CCF`, for which the metabolised at 20 min, 5 µM in data set [1] came to 19%; in data set [3] it was 14%; in data set [4], 5%. In data set [2], this compound had a logD of 3.09.

With `CN(C)C(=O)Cc1nn(-c2ccccc2)c(=O)c2c1c1ccc(Cl)cc1n2CCCF`, the logD in data set [2] is 3.38.

Take `CN(C)C(=O)Cc1nn(-c2ccccc2)c(=O)c2c1c1ccc(Cl)cc1n2CCCCF`: in data set [2], the logD was 3.66.

For `CN(C)C(=O)Cc1nn(-c2ccccc2)c(=O)c2c1c1ccc(Cl)cc1n2C/C=C/CF`, the metabolised at 20 min, 5 µM in data set [1] came out at 38%; in data set [3], 44%; in data set [4], 31%. Besides, the logD in data set [2] worked out at 3.48.

`CN(C)C(=O)Cc1nn(-c2ccccc2)c(=O)c2c1c1ccc(Cl)cc1n2CC#CCF`: the metabolised at 20 min, 5 µM was 30% in data set [1], 26% in data set [3] and 39% in data set [4]. In data set [2], the logD came to 3.44.

On to `CN(C)C(=O)Cc1nn(-c2ccccc2)c(=O)c2c1c1ccc(Cl)cc1n2CCOCCF`, for which, in data set [2], the logD is 3.2.

For the compound `CN(C)C(=O)Cc1nn(-c2ccccc2)c(=O)c2c1c1ccc(Cl)cc1n2CCOCCOCCF`, the logD in data set [2] amounted to 3.19.

Turning to `CN(C)C(=O)Cc1nn(-c2ccccc2)c(=O)c2c1c1ccc(Cl)cc1n2C`, the figures for the metabolised at 20 min, 5 µM in data set [1], in data set [3] and in data set [4] were 10%, 14% and 21%, respectively. Further, the logD in data set [2] turned out to be 2.97.
